Activity calls are given as the source filed them. The rule behind the calls is not given here.

In assay [1] the target is T1, Aldo-keto reductase family 1 member C3 (Homo sapiens) (UniProt P42330).
T1 sequence (whole entry): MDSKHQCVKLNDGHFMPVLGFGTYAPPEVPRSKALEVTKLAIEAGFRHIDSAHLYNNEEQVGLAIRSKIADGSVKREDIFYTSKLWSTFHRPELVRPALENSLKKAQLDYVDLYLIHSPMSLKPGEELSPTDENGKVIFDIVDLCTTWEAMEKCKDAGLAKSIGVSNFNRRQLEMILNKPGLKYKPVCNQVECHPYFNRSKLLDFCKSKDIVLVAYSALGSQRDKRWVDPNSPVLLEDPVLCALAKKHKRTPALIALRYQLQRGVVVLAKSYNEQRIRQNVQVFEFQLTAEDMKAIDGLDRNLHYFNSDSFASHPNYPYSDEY
As to the kind of experiment: Inhibition of human 17beta-HSD5 expressed in HEK293 cells assessed as enzyme-mediated transformation of [14C]-4-androstene-3,17-dione in to [14C]-testosterone at 0.3 uM after 18 hrs. The assay is classed as cell-based. The method, boiled down: (§1)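 Intact HEK-293 cells stably over-expressing human 17β-HSD5, in freshly changed culture medium. [14C]-4-androstene-3,17-dione is added at 100 nM with inhibitor from an ethanolic solution; controls get ethanol only. After 18 h the conversion to [14C]-T is measured.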

The target of assay [2] is T1, Aldo-keto reductase family 1 member C3 (Homo sapiens). Description: Inhibition of human 17beta-HSD5 expressed in HEK293 cells assessed as enzyme-mediated transformation of [14C]-4-androstene-3,17-dione in to [14C]-testosterone at 3 uM after 18 hrs. The assay is classed as cell-based. The method, boiled down:
as §1

Assay [3] has as its target T2, Aldo-keto reductase family 1 member C3 (Homo sapiens, UniProt P42330).
T2 sequence (P42330 whole entry): T1 sequence (whole entry)
Description: Inhibition of human 17beta-HSD5 expressed in HEK293 cells assessed as enzyme-mediated transformation of [14C]-4-androstene-3,17-dione in to [14C]-testosterone after 18 hrs. The assay is classed as cell-based. The method, boiled down: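 Intact HEK-293 cells stably over-expressing human 17β-HSD5, in fresh culture medium. [14C]-4-androstene-3,17-dione 0.1 μM with inhibitor added in ethanol (ethanol alone as control), 18 h.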

In assay [4] the test system is ZR-75-1. As to the kind of experiment: Estrogenic activity in human ZR-75-1 cells expressing estrogen receptor assessed as estrogen-induced cell proliferation at 1 uM after 9 days relative to estrogen. The assay is classed as functional. The method, boiled down:
(§2)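 ZR-75-1 cells are resuspended in phenol red-free RPMI 1640 with 5% dextran-charcoal-treated FBS and seeded at 10,000 cells/well. After 3 days of adhesion, lactones from ethanol stocks are added alone or with E2 (0.1 nM). Cells grow 9 days at 37 °C in 5% CO2, with medium changed every 2–3 days. DNA is measured by DABA fluorescence; E2-induced growth is set to 100%.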

Assay [5] concerns ZR-75-1. Description: Antiestrogenic activity in human ZR-75-1 cells expressing estrogen receptor assessed as inhibition of estrogen-induced cell proliferation at 0.03 uM after 9 days relative to estrogen. The assay is classed as functional, cell-based. The method, boiled down: as §2
Assay [6] deals with ZR-75-1. Description: Antiestrogenic activity in human ZR-75-1 cells expressing estrogen receptor assessed as inhibition of estrogen-induced cell proliferation at 1 uM after 9 days relative to estrogen. The assay is classed as functional, cell-based. The method, boiled down: as §2
The species named for assay [7] is Mus musculus. Description: Androgenic activity in mouse SC115 cells expressing androgen receptor assessed as DHT-induced cell proliferation at 0.1 uM after 10 days relative to DHT. The assay is classed as functional, cell-based. The method, boiled down: (§3)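 SC115 Shionogi clone selected for DHT sensitivity, in MEM with 2% dextran-charcoal-treated FCS, seeded at 20,000 cells/well. After 24 h the medium is renewed and lactones added at 0.1 and 1, without DHT. Final ethanol is 0.01%. Cells are grown 10 days at 37 °C in 5% CO2, with medium changed every 3–4 days. DNA is measured by DABA fluorescence; DHT-stimulated growth is set to 100%.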

The species entered for assay [8] is Mus musculus. As to the kind of experiment: Androgenic activity in mouse SC115 cells expressing androgen receptor assessed as DHT-induced cell proliferation at 1 uM after 10 days relative to DHT. The assay is classed as functional, cell-based. The method, boiled down:
as §3

Assay [9] addresses T3, Progesterone receptor (Rattus norvegicus) (UniProt Q63449).
T3 sequence (whole entry): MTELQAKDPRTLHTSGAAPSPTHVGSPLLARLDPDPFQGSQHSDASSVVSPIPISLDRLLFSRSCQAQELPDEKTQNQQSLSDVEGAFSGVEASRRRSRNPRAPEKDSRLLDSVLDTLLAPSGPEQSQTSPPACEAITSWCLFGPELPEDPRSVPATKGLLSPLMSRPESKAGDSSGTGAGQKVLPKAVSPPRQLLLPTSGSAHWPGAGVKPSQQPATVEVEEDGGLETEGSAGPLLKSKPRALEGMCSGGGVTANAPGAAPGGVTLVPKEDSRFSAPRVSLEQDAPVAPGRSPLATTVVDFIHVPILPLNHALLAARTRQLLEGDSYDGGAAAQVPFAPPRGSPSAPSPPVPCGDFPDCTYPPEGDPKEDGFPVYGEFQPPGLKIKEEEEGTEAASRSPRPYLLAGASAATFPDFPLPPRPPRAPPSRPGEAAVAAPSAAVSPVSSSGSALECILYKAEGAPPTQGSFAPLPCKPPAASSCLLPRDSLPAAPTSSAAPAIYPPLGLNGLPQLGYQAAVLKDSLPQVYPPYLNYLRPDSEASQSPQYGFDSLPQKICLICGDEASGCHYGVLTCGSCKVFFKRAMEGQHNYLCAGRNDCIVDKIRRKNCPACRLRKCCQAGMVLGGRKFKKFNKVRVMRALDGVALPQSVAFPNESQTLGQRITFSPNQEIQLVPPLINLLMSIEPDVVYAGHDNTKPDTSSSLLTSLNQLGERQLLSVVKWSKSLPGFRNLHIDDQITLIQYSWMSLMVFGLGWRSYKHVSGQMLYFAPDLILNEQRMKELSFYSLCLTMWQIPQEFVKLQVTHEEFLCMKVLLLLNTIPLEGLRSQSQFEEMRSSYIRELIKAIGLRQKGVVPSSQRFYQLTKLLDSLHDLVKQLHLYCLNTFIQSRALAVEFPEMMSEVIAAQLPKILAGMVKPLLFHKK
As to the kind of experiment: Binding affinity to rat uterus progesterone receptor at 10 uM.

By inhibition is commonly meant the share of the control response that was lost under treatment. What is called IC50 is the point on the concentration scale where inhibition reaches its midpoint. As for `CC1(C)CC[C@@]2(CC[C@H]3[C@@H]4CCc5ccccc5[C@H]4CC[C@@]32C)OC1=O`, the results for the inhibition in assay [1] and in assay [2] were 94% and 95%, respectively. In addition, in assay [3], the IC50 is 2.9 nM. Moreover, the Activity with ZR-75-1 [4] is 50%. Besides, the result with ZR-75-1 [5], in the assay with ZR-75-1 [6], in the assay filed under Mus musculus [7] and in the assay listed under Mus musculus [8] was inactive.
Turning to `CC1(C)CC[C@@]2(CC[C@H]3[C@@H]4CCc5cc(O)ccc5[C@H]4CC[C@@]32C)OC1=O`, the inhibition was 86% in [1] and 94% in [2]. In assay [3], the 50% inhibitory concentration (IC50) is 28 nM. The Activity in the assay on ZR-75-1 [4] is 30%; in [9], 35%. Besides, the outcome with ZR-75-1 [5], in the assay listed under Mus musculus [7] and in the assay listed under Mus musculus [8] was inactive. Further, the outcome with ZR-75-1 [6] was Active.
